# Assay results as given in publication PMC5469400 (Drug Metabolism and Disposition, 2017).
# pIC50: −log10 of the molar value.
# How the values were obtained:
# [1] = tested on: primary human hepatocyte and Kupffer cell cocultures; assay: LDH release in the LiverChip; assay type: cell-based
# In short: (§1)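 Cryopreserved primary human hepatocytes and Kupffer cells (10:1, 600,000 cells/well) were cocultured in perfused LiverChip scaffolds (1.0 µl/s), with hydrocortisone-containing (100 nM) WEM from day 3. Test compound in DMSO (0.5% v/v final) was given from day 5 and redosed at each 48-hour medium change, ±LPS 1 µg/ml. Medium was sampled 48 hours after each dose for albumin (ELISA) and LDH activity; n = 3, S.D.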
# [2] = tested on: bile acid production in 3D liver coculture; assay: Bile acids in culture medium by LC-MS; assay type: cell-based, human; conditions: for level of GCA after 48 h / level of cholic acid after 48 h / level of glycochenodeoxycholic acid 3-glucuronide after 48 h / level of glycochenodeoxycholic acid after 48 h / level of taurocholic acid after 48 h: 0 μM DCF = 100, relative EIC
# In short: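 Perfused LiverChip cocultures of cryopreserved primary human hepatocytes and Kupffer cells (10:1, 600,000 cells/well) in WEM with 100 nM hydrocortisone. Test compound in DMSO (0.5% v/v final) or LPS 1 µg/ml added from day 5, refreshed at 48 h medium changes. d5-GCA internal standard added before extraction. Bile acids in medium at 48 h by accurate MS peak area (EIC%) relative to vehicle = 100. Mean of two technical replicates.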
# [3] = tested on: acute phase proteins (APPs); assay: iTRAQ 8plex quantitation of acute phase proteins in conditioned medium; assay type: cell-based, human; conditions: day 7; normalized to untreated control; drug 440 μM DCF, LPS 1 µg/ml
# In short: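 Day 7 conditioned medium from perfused human hepatocyte–Kupffer cell cocultures treated with test compound (440 μM), LPS (1 µg/ml) or both. Albumin depleted; 100 μg protein reduced (2 mM TCEP, 37°C, 30 min), blocked (10 mM MMTS, 1 h) and trypsin-digested (1:40 w/w, 37°C overnight). Peptides iTRAQ-8plex labelled (3 h, RT), then C18-cleaned. Values are ln2 ratios versus untreated control (combined treatment versus LPS).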
# [4] = DCF clearance / PK in the LiverChip, one-compartment model; assay type: in vitro ADME; conditions: human
# [5] = tested on: coculture of hepatocytes and Kupffer cells (10:1); assay: Extrapolation of in vitro DCF clearance to predicted hepatic clearance; assay type: in vitro ADME, human
# [6] = tested on: primary hepatocyte–Kupffer cell cocultures; assay: WST-1 cell viability in the LiverChip, repeat dosing; assay type: cell-based; conditions: Homo sapiens, read-out: IC50 (cell viability, WST-1)
# In short: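 Perfused LiverChip cocultures of cryopreserved primary human hepatocytes and Kupffer cells (10:1, 600,000 cells/well; post-thaw viability >85%). Test compound in DMSO (0.5% v/v final) dosed from day 5. Medium and fresh compound replaced every 48 h. Viability measured by WST-1; mean of two replicates.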
# [7] = tested on: primary human hepatocyte and Kupffer cell cocultures; assay: Albumin secretion; assay type: cell-based; conditions: high DCF concentrations (>50×), measured 48 hours after each dose
# In short: as §1
# [8] = tested on: proteins in hepatocyte-Kupffer cell coculture medium; assay: Shotgun proteomics of secreted proteins, spectral counting; assay type: cell-based, human; conditions: 440 μM DCF
# In short: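 Perfused hepatocyte–Kupffer cell coculture medium was collected from control and 440 μM test compound cultures on days 5 and 7 and depleted of albumin. Proteins were taken up in 8 M urea/50 mM ABC with ProteaseMAX, reduced with DTT (56°C, 30 min) and alkylated with IAA (30 min, room temperature, dark). Fractions were cleaned on C18, analysed by shotgun LC-MS/MS and quantified by spectral counting.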
# [9] = wells in the absence of cells, concentration monitored over 24 hours
# [10] = cited from earlier work
compound,measurement,setting,value
lipopolysaccharide [LPS],effect of LPS codosing on toxicity profile of DCF,"[1]; gross markers of functionality and cell death, LPS 1 µg/ml",does not significantly change the toxicity profile
same,effect of LPS together with DCF on drug toxicity (bile acid production),"[2]; LPS alone, DCF, LPS plus DCF",synergistic effect
same,"ln2 iTRAQ value, Amyloid β A4 protein isoform b",[3],−1.7
same,"ln2 iTRAQ value, Angiotensinogen",[3],3.7
same,"ln2 iTRAQ value, Ceruloplasmin",[3],3.8
same,"ln2 iTRAQ value, Complement component C3",[3],5.1
same,"ln2 iTRAQ value, Haptoglobin",[3],3.8
same,"ln2 iTRAQ value, Hypothetical protein",[3],3.9
same,"ln2 iTRAQ value, Leucine-rich α2-glycoprotein",[3],2.8
same,"ln2 iTRAQ value, Liver carboxylesterase 1 isoform a",[3],2.4
same,"ln2 iTRAQ value, Retinol binding protein 4",[3],5.0
same,"ln2 iTRAQ value, Serum albumin",[3],3.9
same,"ln2 iTRAQ value, Transferrin",[3],3.0
same,"ln2 iTRAQ value, Transthyretin",[3],1.3
same,"ln2 iTRAQ value, Vitamin D binding protein",[3],2.1
same,"ln2 iTRAQ value, α1-acid glycoprotein 1",[3],7.0
same,"ln2 iTRAQ value, α1-acid glycoprotein 2",[3],5.0
same,"ln2 iTRAQ value, α1-antitrypsin",[3],4.2
same,"ln2 iTRAQ value, α1 antiproteinase",[3],4.2
same,"ln2 iTRAQ value, α2-HS glycoprotein",[3],1.5
"O=C(O)Cc1ccccc1Nc1c(Cl)cccc1Cl [DCF, diclofenac]",half-life at 4.4 µM,[4],14.6 h
same,underprediction of predicted CLh versus in vivo plasma clearance,[5],< 7 fold
same,pIC50,[6],3.64
same,LDH release,"[1]; high DCF concentrations (>50×), measured 48 hours after each dose",became more pronounced after the second dose
same,albumin secretion,[7],declined after a single dose
same,DCF-induced toxicity as assessed by suppression of GCA production,"[2]; 0, 44, 110, 220 and 440 µM DCF",continuous dose-response relationship
same,level of GCA after 48 h,[2]; 110 μM DCF,57%
same,level of cholic acid after 48 h,[2]; 110 μM DCF,66%
same,level of glycochenodeoxycholic acid 3-glucuronide after 48 h,[2]; 110 μM DCF,69%
same,level of glycochenodeoxycholic acid after 48 h,[2]; 110 μM DCF,50%
same,level of taurocholic acid after 48 h,[2]; 110 μM DCF,77%
same,level of GCA after 48 h,[2]; 440 μM DCF,2%
same,level of cholic acid after 48 h,[2]; 440 μM DCF,12%
same,level of glycochenodeoxycholic acid 3-glucuronide after 48 h,[2]; 440 μM DCF,14%
same,level of glycochenodeoxycholic acid after 48 h,[2]; 440 μM DCF,15%
same,level of taurocholic acid after 48 h,[2]; 440 μM DCF,10%
same,number of proteins different between control and DCF-treated samples,[8]; day 5,13 proteins
same,"number of additional proteins elevated, not identified in the control",[8]; day 7,68 proteins
same,"ln2 iTRAQ value, Haptoglobin",[3],0.5
same,"ln2 iTRAQ value, α1 antiproteinase",[3],1.0
same,"ln2 iTRAQ value, α2 macroglobulin",[3],−1.0
same,binding to the LiverChip components,[9],no detectable binding
same,in vivo plasma clearance,"[10]; human, ref http://www.capkr.man.ac.uk",3.8 ml/min per kilogram
same,Cmax,[10]; recommended dose of DCF in humans,4.4 µM
